Source: PubChem
Only some compounds are listed: those with a hit (about 1.1% of all), similar ones and a draw of the others.
PMI activator: increases human mannose-6-phosphate isomerase activity | purified human PMI, coupled resazurin fluorescence, 20 min; active compounds read high; 1 = vehicle control, 0 substrate-free wells | activation factor at 20 µM | actives 0.005% (n = 190,000);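 active means activation factor of 2 or more at 20 µM, relative to plate controls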
Target sequence (P34949 whole entry, looked up): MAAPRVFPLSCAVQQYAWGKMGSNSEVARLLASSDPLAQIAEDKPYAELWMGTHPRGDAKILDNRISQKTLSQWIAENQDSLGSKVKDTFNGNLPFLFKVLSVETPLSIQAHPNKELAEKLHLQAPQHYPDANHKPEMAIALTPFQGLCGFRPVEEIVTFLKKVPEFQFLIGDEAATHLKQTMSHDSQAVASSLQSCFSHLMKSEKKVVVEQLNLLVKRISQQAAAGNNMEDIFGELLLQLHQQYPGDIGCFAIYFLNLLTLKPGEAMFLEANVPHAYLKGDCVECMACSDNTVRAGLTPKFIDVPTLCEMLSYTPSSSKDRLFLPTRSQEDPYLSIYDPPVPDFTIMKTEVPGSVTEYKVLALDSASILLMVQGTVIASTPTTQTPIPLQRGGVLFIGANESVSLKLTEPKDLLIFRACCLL
PMI act hi M6P: increases human PMI activity with near-saturating mannose 6-phosphate; P34949; coupled PMI enzyme assay, resazurin fluorescence, 20 min; active compounds read high; 1 = untreated enzyme, 0 = substrate-free blank; activation factor at 20 µM; actives 0.34% (n = 190,000); AID 1216;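 active means activation factor of 2 or more at 20 µM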
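Material: human phosphomannose isomerase with PGI, G6PDH, diaphorase coupling enzymes. Quantity: 15 ng/mL PMI. Medium: HEPES pH 7.4 buffer with MgCl2 and Tween-20. Reagent: Near-saturating mannose-6-phosphate, 1.0 mM. Compound: 20 µM single dose. Times: enzyme reaction with compound 20 min at room temperature. Detection: resorufin fluorescence at Ex 544/Em 590 nm.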
Diaph inh CS: diaphorase inhibition or chemical oxidation counter-screen; inhibition, % at 20 µM; actives 0.69% (n = 190,000); diaphorase resazurin-to-resorufin fluorescence, NADH, 16 min; bacterial (C. kluyveri) enzyme, not human; AID 1217;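 active means primary screen inhibition at 20 µM above a set limit, cut at about 50% in these data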;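 further: plate controls were DMSO with full reaction for no effect and wells lacking NADH for full effect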
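Test system: bacterial diaphorase enzyme (C. kluyveri); Quantity: 0.14 U/mL diaphorase, enzyme working solution; Times: reaction incubation of 16 min at room temperature; Measured by: fluorescence of resorufin formed from resazurin, Ex 544/Em 590 nm; Benchmarks: positive control minus NADH, DMSO neutral control.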
Diaph act CS: activates diaphorase or chemically reduces, flagging diaphorase assay artifacts; Diaphorase/resazurin coupled assay, resorufin fluorescence, 16 min; active compounds read high; 1 = vehicle wells, 0 = NADH-free wells; activation factor at 20 µM; actives 0.005% (n = 190,000);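 active means diaphorase activity raised at least twofold by the compound at 20 µM; inactive means activation factor below 2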
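Test system: Clostridium kluyveri diaphorase, purified enzyme. Buffer or medium: 50 mM HEPES pH 7.4 buffer plus MgCl2 and Tween 20. Also added: 0.114 mM NADH and 0.1 mM resazurin, final amounts. Dosing: compound 20 µM once, DMSO 1%. Schedule: 16 min enzyme reaction, ambient temperature. Detection: fluorescence of resorufin, 544 nm excitation, 590 nm emission.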
G6PDH CS: counter-screen for G6PDH assay hits: L. mesenteroides G6PDH inhibition | Purified L. mesenteroides G6PDH, diaphorase/resazurin coupled fluorescence, 45 min | inhibition, % at 5 µM | actives 0.12% (n = 200,000); in the data active means inhibition above about 50%
* marks the source's active call; other numbers are inactive results.

SMILES | PMI activator | PMI act hi M6P | Diaph inh CS | Diaph act CS | G6PDH CS
COc1ccc(NC(=O)CC23CC4CC(C2)CC(n2nnc(C)n2)(C4)C3)cc1 | 1.1 | 1 | 10 | 0.9 | 2
COc1ccc(CN2CCN(S(=O)(=O)c3ccc(NC(C)=O)cc3)CC2)cc1OC | 1 | 1 | 12 | 0.9 | 8
Cc1ccc(Nc2nc(=O)c3cccnc3s2)cc1 | 1 | 1 | 10 | 0.9 | -6
Cn1c(=S)n(C)c2ccccc21 | 1 | 1 | -2 | 1 | 8
COC(=O)[C@@]1(Cc2ccc(F)cc2)[C@H]2c3cc(C(=O)N4CCCC4)n(CCc4ccc(O)c(O)c4)c3C[C@H]2CN1C(=O)c1ccccc1 | 0.5 | 0.8 | 52* | 0.5 | 25
Nc1ccc2c(c1)OC1(CCCC1)O2 | 0.9 | 0.6 | 52* | 0.5 | 12
O=[N+]([O-])c1cc2c(cc1C=Nc1ccccc1)OCO2 | 0.4 | 0.3 | 53* | 0.5 | 6
O=C(NCc1ccco1)c1cccn2c(=O)c3cc4ccccc4cc3nc12 | 2* | 2.4* | 66* | 0.3 | 35
Cc1ccc(NC(=O)CN2C(=O)S/C(=C/c3ccc(O)c([N+](=O)[O-])c3)C2=O)cc1C | 1 | 1 | 92* | 0.1 | 13
Cc1ccc(C(=O)NC(=S)Nc2cccc3nsnc23)cc1 | 0.6 | 0.6 | 59* | 0.4 | 8
CCC(=O)NC(c1cccs1)c1ccc2cccnc2c1O (stereo unspecified) | 0.7 | 0.5 | 58* | 0.4 | 27
COc1ccc(-c2ccc(C(=O)O)o2)c([N+](=O)[O-])c1 | 0.3 | 0.3 | 69* | 0.3 | 17
COc1cc(/C=C/C(=O)O)cc(S(=O)(=O)N(CC(C)C)CC(C)C)c1OC | 1.1 | 1.1 | -12 | 1.1 | 4
COc1ccc(CC/C(C)=N\NC(N)=O)cc1 | 1 | 1 | 2 | 1 | -4
Cc1ccnc(NC2OC(=O)c3ccccc32)c1 (stereo unspecified) | 1 | 1.1 | -6 | 1.1 | 3
Cc1cccc(N2CSC3=C(C#N)C(c4ccc(C)o4)CC(=O)N3C2)c1 (stereo unspecified) | 1.1 | 1 | 64* | 0.4 | 12
Cc1cc(C)n(Cc2ccc(NC(=O)c3c([N+](=O)[O-])c(C)nn3C)cc2)n1 | 1 | 1 | -5 | 1 | 6
O=C1c2cccc([N+](=O)[O-])c2C(=O)N1CCO | 1 | 1 | 19 | 0.8 | 3
COc1cccc(C2=Nc3cccc4cccc(c34)N2)c1 | 1.2 | 1.6 | 16 | 0.8 | -12
CC(C)(C)c1ccc(C(=O)N/N=C/c2ccc(OCCCF)cc2)cc1 | 0.9 | 1 | -4 | 1 | 3
COc1ccc(-n2c(N)c(C(=O)NCc3ccco3)c3nc4ccccc4nc32)cc1OC | 1.2 | 0.8 | 22 | 0.8 | -3
Cc1ccc(-n2c(=S)[nH]c3sc4c(c3c2=O)CCc2ccccc2-4)cc1 | 0.9 | 0.8 | 26 | 0.7 | 8
O=C(O)c1ccc(-n2cc(-c3cc4ccccc4oc3=O)[nH]c2=S)cc1 | 1.7 | 2.4* | 23 | 0.8 | 2
COc1cc(CN2CCCC(C(=O)c3ccc4c5c(cccc35)CC4)C2)cc(OC)c1O (stereo unspecified) | 0.5 | 0.3 | 46 | 0.5 | 62*
Cc1nnc(Sc2cc(NCCO)c([N+](=O)[O-])c3nonc23)s1 | 1 | 0.8 | 40 | 0.6 | 12
SMILES | PMI activator | PMI act hi M6P | Diaph inh CS | Diaph act CS | G6PDH CS
COC(=O)C(NNc1ccccc1)(NC(=O)c1ccccc1F)C(F)(F)F (stereo unspecified) | 1.5 | 2.3* | 8 | 0.9 | 2
O=C(O)c1cccc(N/N=C/c2ccc(F)c(F)c2)c1 | 1.7 | 2.3* | 5 | 1 | 3
COc1ccc(C2CC(=O)N3CN(c4ccccc4F)CSC3=C2C#N)cc1OC (stereo unspecified) | 0.7 | 1 | 53* | 0.5 | 11
O=C(NNc1cccc(Cl)n1)c1cccnc1Cl | 1.1 | 1 | -3 | 1 | -4
C=CCN1C(=O)C2(NNc3ccccc3O2)c2ccccc21 (stereo unspecified) | 1.4 | 1.7 | 17 | 0.8 | 3
COc1ccc2c(=O)c3c(=O)n(Cc4ccco4)c(-c4ccco4)nc3oc2c1 | 0.9 | 0.9 | 52* | 0.5 | 3
CC(C)CCN1CCN(Cc2nc(-c3ccc(F)cc3)cs2)CC1CCO (stereo unspecified) | 0.9 | 1 | -8 | 1.1 | 8
O=c1cc(-c2ccc(O)c(O)c2)oc2c(C3O[C@H](CO)[C@@H](O)[C@H](O)[C@H]3O)c(O)cc(O)c12 (stereo partly specified) | 0.5 | 0.9 | 49 | 0.5 | 36
Cc1cccnc1Nc1nc(-c2ccccn2)cs1 | 0.8 | 0.8 | 16 | 0.8 | 53*
CC(=O)N(Cc1ccc(F)cc1)c1cccc(C)c1C | 0.9 | 0.9 | 14 | 0.9 | 19
CCOc1ccc(C(Nc2cccnc2)c2cc(Cl)c3cccnc3c2O)cc1 (stereo unspecified) | 0.8 | 0.3 | 30 | 0.7 | 28
O=C(Cc1ccsc1)Nc1ccc(S(=O)(=O)C(F)F)cc1 | 1.1 | 1.1 | 0 | 1 | 2
Cc1ccc(N=Cc2cccc(O)c2O)c(C)c1 | 0.2 | 0.4 | 67* | 0.3 | 54*
Cc1onc(-c2ccccc2)c1C(=O)OCC(=O)Nc1cc(S(=O)(=O)N2CCOCC2)ccc1Cl | 0.9 | 0.9 | 18 | 0.8 | 6
C[C@]12CC[C@@H]3c4cc(O)c(O)cc4CC[C@H]3[C@@H]1CC[C@@H]2O | 0.5 | 0.7 | 66* | 0.3 | 29
CC(C)C(=O)NC(c1cccs1)c1cc([N+](=O)[O-])c2cccnc2c1O (stereo unspecified) | 0.8 | 0.5 | 36 | 0.6 | 13
CCOC(=O)C1=C(C)NC2=C(C(=O)CC(C)(C)C2)C1c1ccc2c(c1)CCCN2C (stereo unspecified) | 1.5 | 2* | 10 | 0.9 | 6
Cc1ccc(NC(=O)CN2C(=O)S/C(=C\c3cc(C)n(-c4cccc(C(=O)O)c4)c3C)C2=O)cc1 | 0.9 | 0.8 | 12 | 0.9 | 17
O=C(N/N=C/c1ccc(N2CCCCC2)o1)C(O)(c1ccccc1)c1ccccc1 | 0.9 | 0.9 | 27 | 0.7 | 3
CC(=O)c1cccc(NC(=O)c2ccc(-c3ccccc3[N+](=O)[O-])o2)c1 | 0.9 | 0.7 | 23 | 0.8 | 9
CCn1c(C)nc2cc(C(=O)NNC(=S)NC(=O)c3ccc(OC)cc3)ccc21 | 1 | 1.1 | 57* | 0.4 | -4
Cc1cc(C)nc(/N=C(\N)Nc2ccccc2-c2ccccc2)n1 | 1 | 1 | 6 | 0.9 | 12
CCOC(=O)c1c(C)oc2c1c(C=NCC1CCCO1)c(O)c1ccccc12 (stereo unspecified) | 0.4 | 0.5 | 75* | 0.3 | 50*
COc1ccccc1/C=C\C=N\n1c(-c2ccc(Cl)cc2)n[nH]c1=S | 0.9 | 0.9 | 12 | 0.9 | 7
Cc1cc(-c2n[nH]c(=S)n2/N=C/c2cccc([N+](=O)[O-])c2)n[nH]1 | 0.9 | 1 | 62* | 0.4 | -2
N#Cc1cc([N+](=O)[O-])cnc1N(CCO)CCO | 0.9 | 0.8 | 7 | 0.9 | 19
Cc1ccc(NC(=O)COC(=O)/C=C/c2ccc(Br)o2)cc1S(=O)(=O)N(C)C | 1.5 | 2.2* | 22 | 0.8 | 0
O=C(CCCSc1ccccc1)Nc1nc(-c2ccccn2)cs1 | 1 | 1 | 12 | 0.9 | 7
N#Cc1c(-c2ccccc2)[nH]c(=S)[nH]c1=O | 1 | 1.1 | 51* | 0.5 | 3
